Laboratory results as given in ChEMBL document CHEMBL1629526, “4-[1-(Substituted aryl/alkyl carbonyl)-benzoimidazol-2-yl]-benzenesulfonic acids: synthesis, antimicrobial activity, QSAR studies, and antiviral evaluation” (Eur J Med Chem, 2010).
In brackets after ≈: the same amount, converted by molar mass.

What was measured:
Staphylococcus aureus = assay: Antimicrobial activity against Staphylococcus aureus after 24 hrs by tube dilution method; type: functional
Bacillus subtilis = assay: Antimicrobial activity against Bacillus subtilis after 24 hrs by tube dilution method; type: functional
Procedure, shortened: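 Serial dilutions in double-strength nutrient broth (I.P.) with ciprofloxacin as reference, tube dilution, incubated 37 °C for 24 h. MIC is the lowest concentration that inhibited growth.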

Escherichia coli = assay: Antimicrobial activity against Escherichia coli after 24 hrs by tube dilution method; type: functional
Candida albicans = assay: Antimicrobial activity against Candida albicans after 48 hrs by tube dilution method; type: functional
Aspergillus niger = assay: Antimicrobial activity against Aspergillus niger after 7 days by tube dilution method; type: functional; settings: 168 h
[1] = Cytotoxicity against cat CRFK cells assessed as cell viability by MTS assay; type: cell-based, Felis catus; settings: crfk
Procedure, shortened: (§1)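 Uninfected cultures were run in parallel with the antiviral assays. Viability was read by colorimetric formazan MTS assay.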

Felid alphaherpesvirus 1 = assay: Antiviral activity against Feline herpesvirus 1 infected in cat CRFK cells assessed as inhibition of virus induced cytopathicity after 2 to 4 days by MTS assay; type: functional, organism-based; settings: Felid alphaherpesvirus 1, CRFK
Feline coronavirus = assay: Antiviral activity against Feline coronavirus infected in cat CRFK cells assessed as inhibition of virus induced cytopathicity after 2 to 4 days by MTS assay; type: functional, organism-based; settings: Alphacoronavirus 1, CRFK
[2] = Cytotoxicity against human HEL cells assessed as altered cell morphology; type: cell-based
Procedure, shortened: (§2)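 Uninfected cell cultures run alongside the antiviral assays, exposed to serial compound dilutions and incubated at 37 °C for 2–4 days. Toxicity was scored microscopically and reported as the minimum cytotoxic concentration (MCC), the lowest concentration causing a detectable change in normal cell morphology.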

Human alphaherpesvirus 1 [3] = assay: Antiviral activity against Herpes simplex virus 1 KOS infected in HEL cells assessed as inhibition of virus induced cytopathicity after 2 to 4 days by MTS assay; type: functional, organism-based; settings: Human alphaherpesvirus 1, KOS
Human alphaherpesvirus 2 = assay: Antiviral activity against Herpes simplex virus 2 G infected in HEL cells assessed as inhibition of virus induced cytopathicity after 2 to 4 days by MTS assay; type: functional, organism-based; settings: Human alphaherpesvirus 2, strain G
Vaccinia virus = assay: Antiviral activity against Vaccinia virus infected in HEL cells assessed as inhibition of virus induced cytopathicity after 2 to 4 days by MTS assay; type: functional, organism-based; settings: Orthopoxvirus vaccinia
[4] = tested on: Vesicular stomatitis virus; assay: Antiviral activity against Vesicular stomatitis virus infected in HEL cells assessed as inhibition of virus induced cytopathicity after 2 to 4 days by MTS assay; type: functional, organism-based
Human alphaherpesvirus 1 [5] = assay: Antiviral activity against thymidine kinase deficient acyclovir-resistant Herpes simplex virus 1 KOS infected in HEL cells assessed as inhibition of virus induced cytopathicity after 2 to 4 days by MTS assay; type: functional, organism-based; settings: Human alphaherpesvirus 1, KOS
HeLa = assay: Cytotoxicity against human HeLa cells assessed as cell viability by MTS assay; type: cell-based; settings: hela; procedure, shortened: as §1
[6] = Cytotoxicity against human HeLa cells assessed as altered cell morphology; type: cell-based; procedure, shortened: as §2
[7] = tested on: Vesicular stomatitis virus; assay: Antiviral activity against Vesicular stomatitis virus infected in human HeLa cells assessed as inhibition of virus induced cytopathicity by visual scoring of CPE; type: functional, organism-based
[8] = tested on: Vesicular stomatitis virus; assay: Antiviral activity against Vesicular stomatitis virus infected in human HeLa cells assessed as inhibition of virus induced cytopathicity after 2 to 4 days by MTS assay; type: functional, organism-based
Coxsackievirus B4 [9] = assay: Antiviral activity against coxsackievirus B4 infected in human HeLa cells assessed as inhibition of virus induced cytopathicity by visual scoring of CPE; type: functional, organism-based; settings: Enterovirus B
Coxsackievirus B4 [10] = assay: Antiviral activity against coxsackievirus B4 infected in human HeLa cells assessed as inhibition of virus induced cytopathicity after 2 to 4 days by MTS assay; type: functional, organism-based; settings: Enterovirus B
[11] = tested on: Respiratory syncytial virus; assay: Antiviral activity against Respiratory syncytial virus infected in human HeLa cells assessed as inhibition of virus induced cytopathicity by visual scoring of CPE; type: functional, organism-based
[12] = tested on: Respiratory syncytial virus; assay: Antiviral activity against Respiratory syncytial virus infected in human HeLa cells assessed as inhibition of virus induced cytopathicity after 2 to 4 days by MTS assay; type: functional, organism-based
MDCK = assay: Cytotoxicity against MDCK cells assessed as cell viability by MTS assay; type: cell-based, Canis lupus familiaris; settings: dog, mdck; procedure, shortened: as §1
[13] = Cytotoxicity against MDCK cells assessed as altered cell morphology; type: cell-based, Canis lupus familiaris; settings: dog; procedure, shortened: as §2
Influenza A virus [14] = assay: Antiviral activity against Influenza A H1N1 virus subtype infected in MDCK cells assessed as inhibition of virus induced cytopathicity by visual scoring of CPE; type: functional, organism-based
Influenza A virus [15] = assay: Antiviral activity against Influenza A H1N1 virus subtype infected in MDCK cells assessed as inhibition of virus induced cytopathicity after 2 to 4 days by MTS assay; type: functional, organism-based
Influenza A virus [16] = assay: Antiviral activity against Influenza A H3N2 virus subtype infected in MDCK cells assessed as inhibition of virus induced cytopathicity by visual scoring of CPE; type: functional, organism-based
Influenza A virus [17] = assay: Antiviral activity against Influenza A H3N2 virus subtype infected in MDCK cells assessed as inhibition of virus induced cytopathicity after 2 to 4 days by MTS assay; type: functional, organism-based
Influenza B virus [18] = assay: Antiviral activity against Influenza B virus infected in MDCK cells assessed as inhibition of virus induced cytopathicity by visual scoring of CPE; type: functional, organism-based
Influenza B virus [19] = assay: Antiviral activity against Influenza B virus infected in MDCK cells assessed as inhibition of virus induced cytopathicity after 2 to 4 days by MTS assay; type: functional, organism-based
[20] = Cytotoxicity against african green monkey Vero cells assessed as altered cell morphology; type: cell-based; settings: chlorocebus sabaeus; procedure, shortened: as §2
Human respirovirus 3 = assay: Antiviral activity against parainfluenza-3 virus infected in african green monkey Vero cells assessed as inhibition of virus induced cytopathicity after 2 to 4 days by MTS assay; type: functional, organism-based; settings: Human respirovirus 3, Vero
[21] = tested on: Mammalian orthoreovirus 1; assay: Antiviral activity against Reovirus 1 virus infected in african green monkey Vero cells assessed as inhibition of virus induced cytopathicity after 2 to 4 days by MTS assay; type: functional, organism-based; settings: Mammalian orthoreovirus 1, Vero
Sindbis virus = assay: Antiviral activity against Sindbis virus infected in african green monkey Vero cells assessed as inhibition of virus induced cytopathicity after 2 to 4 days by MTS assay; type: functional, organism-based
Coxsackievirus B4 [22] = assay: Antiviral activity against Coxsackie virus B4 infected in african green monkey Vero cells assessed as inhibition of virus induced cytopathicity after 2 to 4 days by MTS assay; type: functional, organism-based; settings: Enterovirus B
Punta Toro virus = assay: Antiviral activity against Punta Toro virus infected in african green monkey Vero cells assessed as inhibition of virus induced cytopathicity after 2 to 4 days by MTS assay; type: functional, organism-based

| SMILES | MBC (Staphylococcus aureus) [µg/mL] | MBC (Bacillus subtilis) [µg/mL] | MBC (Escherichia coli) [µg/mL] | MFC (Candida albicans) [µg/mL] | MFC (Aspergillus niger) [µg/mL] | CC50 [1] [µg/mL] | EC50 (Felid alphaherpesvirus 1) [µg/mL] | EC50 (Feline coronavirus) [µg/mL] | MCC [2] [µg/mL] | EC50 (Human alphaherpesvirus 1 [3]) [µg/mL] | EC50 (Human alphaherpesvirus 2) [µg/mL] | EC50 (Vaccinia virus) [µg/mL] | EC50 [4] [µg/mL] | EC50 (Human alphaherpesvirus 1 [5]) [µg/mL] | CC50 (HeLa) [µg/mL] | MCC [6] [µg/mL] | EC50 [7] [µg/mL] | EC50 [8] [µg/mL] | EC50 (Coxsackievirus B4 [9]) [µg/mL] | EC50 (Coxsackievirus B4 [10]) [µg/mL] | other results |
| --- | --- | --- | --- | --- | --- | --- | --- | --- | --- | --- | --- | --- | --- | --- | --- | --- | --- | --- | --- | --- | --- |
| O=C(c1ccc(O)cc1O)n1c(-c2ccc(S(=O)(=O)O)cc2)nc2ccccc21 | 12.5 (≈ 30.5 µM) | 25 (≈ 60.9 µM) | 1.56 (≈ 3.8 µM) | 12.5 (≈ 30.5 µM) | > 50 | > 100 | > 100 | > 100 | 100 | > 20 | > 20 | > 20 | > 20 | > 20 | > 100 | > 100 | > 100 | > 100 | > 100 | > 100 | EC50 [11]: > 100 µg/mL; EC50 [12]: > 100 µg/mL; CC50 (MDCK): 54 µg/mL (≈ 132 µM); MCC [13]: 20 µg/mL; EC50 (Influenza A virus [14]): > 4 µg/mL; EC50 (Influenza A virus [15]): > 4 µg/mL; EC50 (Influenza A virus [16]): > 4 µg/mL; EC50 (Influenza A virus [17]): > 4 µg/mL; EC50 (Influenza B virus [18]): > 4 µg/mL; EC50 (Influenza B virus [19]): > 4 µg/mL; MCC [20]: > 100 µg/mL; EC50 (Human respirovirus 3): > 100 µg/mL; EC50 [21]: > 100 µg/mL; EC50 (Sindbis virus): > 100 µg/mL; EC50 (Coxsackievirus B4 [22]): > 100 µg/mL; EC50 (Punta Toro virus): > 100 µg/mL |
| O=C(c1ccccc1O)n1c(-c2ccc(S(=O)(=O)O)cc2)nc2ccccc21 | 25 (≈ 63.4 µM) | 25 (≈ 63.4 µM) | 12.5 (≈ 31.7 µM) | 50 (≈ 127 µM) | > 50 | > 100 | > 100 | > 100 | > 100 | > 100 | > 100 | > 100 | > 100 | > 100 | > 100 | > 100 | > 100 | > 100 | > 100 | > 100 | EC50 [11]: > 100 µg/mL; EC50 [12]: > 100 µg/mL; CC50 (MDCK): > 100 µg/mL; MCC [13]: 100 µg/mL; EC50 (Influenza A virus [14]): > 20 µg/mL; EC50 (Influenza A virus [15]): > 20 µg/mL; EC50 (Influenza A virus [16]): > 20 µg/mL; EC50 (Influenza A virus [17]): > 20 µg/mL; EC50 (Influenza B virus [18]): > 20 µg/mL; EC50 (Influenza B virus [19]): > 20 µg/mL; MCC [20]: > 100 µg/mL; EC50 (Human respirovirus 3): > 100 µg/mL; EC50 [21]: > 100 µg/mL; EC50 (Sindbis virus): > 100 µg/mL; EC50 (Coxsackievirus B4 [22]): > 100 µg/mL; EC50 (Punta Toro virus): > 100 µg/mL |
